RanGTP-Impb inh – disruptors of Ran-importin-beta complex formation – biochemical, FRET, CFP-Ran, YFP-importin-beta, homogeneous, primary screen | cell-free CFP-Ran/YFP-importin-beta FRET ratio | inhibition, % (test concentration not listed) | actives 1.1% (n = 300,000) | AID 2216;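 active means more than half of the replicate wells show a fall in the fluorescence ratio signal beyond about 16%, limit read from the data, passing the limit was not always enough; inconclusive means exactly half of the replicate wells pass the set limit; inactive means fewer than half of replicates pass the limit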;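 further: 0% = DMSO wells and 100% = Ran loaded with GDP instead of GTP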
Hck Nef HTS – inhibitors of human Hck kinase activated by Nef; Recombinant Hck-YEEI plus Nef, Z-Lyte FRET kinase assay; AID 463187; inhibition, % at 20 µM; actives 0.68% (n = 220,000);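 active means Hck-Nef kinase inhibition above about 50%, limit read from the data; inactive means inhibition below that limit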;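 further: 0% = DMSO with Hck plus Nef and 100% = Hck alone without Nef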
TbHK1 inh – T. brucei hexokinase 1 inhibition; recombinant TbHK1, G6PDH-coupled NADH A340; inhibition, % at 10 µM; actives 0.11% (n = 220,000);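 active means inhibition of 50% or more in the single-dose primary screen; inactive means inhibition below 50%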
Runt-SMMHC FRET – blocks binding of human RUNX1 Runt domain to CBFb-SMMHC | Q01196+Q13951 | Cerulean-Runt/Venus-CBFb-SMMHC FRET ratio 530/480, 1 h | inhibition, % at 20 µM | actives 0.74% (n = 220,000);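 active means mean inhibition across duplicate retests at 20 µM reaching about 50%, limit read from the data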;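 further: 0% = DMSO wells and 100% = wells with excess untagged CBFb-SMMHC; inhibitors lower the FRET ratio by blocking Runt binding to CBFb-SMMHC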
Target sequence (Q01196 whole entry, looked up, the tested form may be a part): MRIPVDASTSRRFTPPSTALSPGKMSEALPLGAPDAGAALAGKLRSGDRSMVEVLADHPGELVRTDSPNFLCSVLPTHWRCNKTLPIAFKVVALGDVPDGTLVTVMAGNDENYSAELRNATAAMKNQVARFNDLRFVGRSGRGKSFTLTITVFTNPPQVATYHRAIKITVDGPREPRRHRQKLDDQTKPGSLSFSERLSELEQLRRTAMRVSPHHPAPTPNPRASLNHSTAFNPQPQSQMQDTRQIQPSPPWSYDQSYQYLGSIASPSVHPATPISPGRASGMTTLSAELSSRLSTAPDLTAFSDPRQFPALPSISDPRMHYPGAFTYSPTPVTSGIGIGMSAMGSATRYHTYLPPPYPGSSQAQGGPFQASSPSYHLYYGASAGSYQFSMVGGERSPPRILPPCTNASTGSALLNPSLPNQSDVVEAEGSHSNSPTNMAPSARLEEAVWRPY
Target sequence (Q13951 whole entry, looked up, the tested form may be a part): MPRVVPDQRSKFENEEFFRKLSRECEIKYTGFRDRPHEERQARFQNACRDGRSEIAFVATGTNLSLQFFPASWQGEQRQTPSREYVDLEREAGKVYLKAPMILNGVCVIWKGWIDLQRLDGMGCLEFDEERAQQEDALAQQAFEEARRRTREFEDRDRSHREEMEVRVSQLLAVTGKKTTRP
Runt-CBFb FRET – Runt domain-CBFb interaction inhibition; Q01196+Q13951; actives 0.46% (n = 220,000); inhibition, % at 20 µM; Cerulean-Runt/Venus-CBFb FRET ratio 530/480, 1 h;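 active means inhibition over about 50% at 20 µM in the single-dose screen, limit read from the data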;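 further: 0% = DMSO wells and 100% = excess unlabeled CBFb competitor control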
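test system = Cerulean-Runt domain fusion protein, energy donor | probe or stimulus = Venus-CBFb binding partner, 100 nM | incubation = two 1 h room-temperature incubations shielded from light | detection = fluorescence energy transfer, 422 nm excitation, 530/480 nm emission | measure = loss of energy transfer signal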
p97 inhibitor – blocks human p97 ATPase activity. actives 0.42% (n = 220,000). P55072. recombinant p97 ATPase, Kinase-Glo ATP luminescence, 3 h. inhibition, % at 8 µM; in the data active means inhibition above about 15%;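 further: 0% = DMSO vehicle and 100% = wells lacking enzyme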
The depositor's hits bear a star; ? = inconclusive; . = no result shown. This is a sample that favours compounds with a hit; in the whole collection about 2.1% have one here.

SMILES | RanGTP-Impb inh | Hck Nef HTS | TbHK1 inh | Runt-SMMHC FRET | Runt-CBFb FRET | p97 inhibitor
O=Cc1coc2c(ccc3ccccc32)c1=O | 37* | . | . | . | . | .
O=Cc1ccc(N2N=C(c3ccccc3)CC2c2ccccc2)cc1 (configuration not stated) | 8 | . | . | . | . | .
CCNC(=O)/C(C#N)=C/c1c(N2CCN(C)CC2)nc2c(C)cccn2c1=O | -56 | . | . | . | . | .
CC(C)N1CCC2(CC1)C(C#N)=C(N)NC(S)=C2C#N | -5 | 2 | -9 | 64* | 29 | 7
CCOC(=O)C1CCN(c2nc3c(C)cccn3c(=O)c2/C=C(\C#N)S(=O)(=O)c2ccccc2)CC1 | 7 | -6 | -16 | -39 | -29 | 10
CC1(C)CC(=O)C=C(Nc2ccc(F)cc2)C1 | 27* | 0 | -9 | -5 | 1 | -1
O=C(c1ccco1)N1CCN(Cc2cc(=O)c(OCc3ccc([N+](=O)[O-])cc3)co2)CC1 | -2 | . | . | . | . | .
O=C(Nc1ccc2[nH]c(=O)[nH]c2c1)c1ccc(Cl)c(Cl)c1 | -13 | -7 | 0 | 0 | 0 | -2
O=c1nc(SCc2cccc(C(F)(F)F)c2)nc2ccccn12 | 6 | -27 | -6 | -1 | -5 | -2
CCOC(=O)c1c(NC(C)=O)sc2c1CCN(Cc1ccccc1)C2 | 87* | . | . | . | . | .
Cc1ccc(/C=C2\CCC3=C2OC(N)=C(C#N)C3c2ccc(C)cc2)cc1 (configuration not stated) | -81 | 4 | -8 | -74 | -31 | 6
CCCNC(=S)Nc1c(C)n(C)n(-c2ccccc2)c1=O | ? | 12 | -2 | -3 | -2 | 3
O=C(Nc1cccc(Cl)c1)c1cc2c(=O)n3ccccc3nc2s1 | 91* | . | . | . | . | .
Cc1ccccc1N1CCN(C(=S)c2ccc([N+](=O)[O-])cc2)CC1 | 26* | 9 | 5 | 27 | 35 | 5
CC1=C(C(=O)Nc2cc(C)ccn2)C(c2ccc(C)cc2)C2=C(CCCC2=O)N1 (configuration not stated) | -4 | 36 | -14 | 51* | 18 | 3
CCc1ccc(-c2cc(C(F)(F)F)n3nc(C(=O)Nc4cnn(Cc5ccc(C)cc5)c4)cc3n2)s1 | 39* | 6 | 3 | -4 | -50 | -1
C[C@H](NC(=O)C1CCN(S(=O)(=O)c2ccccc2)CC1)C(=O)NCc1ccc(Cl)cc1Cl | 0 | . | . | . | . | .
CC(=O)c1cc2c(cc1NS(=O)(=O)c1ccccc1C)OCO2 | 13 | 15 | 2 | 3 | 6 | 5
CCCCn1c(SCC(=O)NC2CC2)nc2ccccc2c1=O | 4 | . | . | . | . | .
Cc1ccc(S(=O)(=O)c2cc3c(=O)n4ccccc4nc3n(C)c2=N)cc1 | 174* | -2 | -12 | 62* | 97* | 3
COc1cc(C(=S)N2CCCC2)ccc1O | 2 | 0 | -10 | 66* | 42 | 5
O=C1C=CC(=O)N1c1ccc(Sc2ccc([N+](=O)[O-])cc2)cc1 | -5 | 50* | -6 | 41 | 26 | 8
COc1ccc(Nc2nc3ccccc3nc2-n2nc(C)cc2C)cc1 | 1 | -1 | -4 | -26 | -14 | -1
COC(=O)Cc1c(C)c2ccc(OCC(=O)NC3CCS(=O)(=O)C3)cc2oc1=O (configuration not stated) | 5 | . | . | . | . | .
C(=N\Nc1nc2ccccc2[nH]1)/c1ccccc1 | -2 | 19 | -40 | . | . | 4
SMILES | RanGTP-Impb inh | Hck Nef HTS | TbHK1 inh | Runt-SMMHC FRET | Runt-CBFb FRET | p97 inhibitor
CC(=O)Nc1ccc(C23CC4CC(CC(C4)C2)C3)cc1 | 26* | . | . | . | . | .
COc1ccc(CCNC(=O)C(=O)NCC2OCCN2S(=O)(=O)c2ccccc2)cc1 (configuration not stated) | 2 | . | . | . | . | .
COc1ccc(C2CC(c3cccs3)=NN2c2nc(-c3ccccc3)cs2)cc1OC (configuration not stated) | 56* | 3 | -20 | -7 | 11 | 4
N#Cc1c(CSCC(=O)O)cc(=O)n2c1[nH]c1ccccc12 | -11 | 30 | -18 | 6 | 4 | 8
CC(C)N1CC=C2C(C#N)=C(N)C(C#N)(C#N)[C@H](c3ccoc3)[C@H]2C1 | 55* | 19 | -8 | 60* | 49 | 4
COCc1ccc(C(=O)N2CCCC(C(=O)c3ccc(Cl)cc3C)C2)o1 (configuration not stated) | 5 | . | . | . | . | .
Cc1c(Cl)sn(-c2ccc(Cl)cc2)c1=O | . | -107 | 35 | 53* | 29 | 6
O=C(CCN1CCOCC1)Nc1cc(C(=O)Nc2ccc(Cl)cc2)ccc1N1CC2CC(C1)c1cccc(=O)n1C2 (configuration not stated) | -2 | . | . | . | . | .
CCCN1CCc2c(sc(NC(=O)CCS(=O)(=O)c3ccccc3)c2C(N)=O)C1 | 153* | . | . | . | . | .
Cc1ccc(CN2C(=O)N/C(=C\c3cccn3-c3cccc(C(=O)O)c3)C2=O)cc1 | 1 | 38 | -7 | 10 | 18 | 2
Cc1ccc(S(=O)(=O)N2C(=O)CCC2C(=O)O/N=C(\N)c2ccccc2)cc1 (configuration not stated) | 2 | . | . | . | . | .
O=C1C=CC(=O)N1c1cccc(-c2ccccc2)c1 | -2 | -38 | 8 | 73* | 38 | -5
CN(Cc1ccccc1)C(=O)C1CCCN(Cc2cccc(Cl)c2)C1 (configuration not stated) | 0 | 25 | 2 | -1 | 1 | -3
O=C(CCn1cnc2ccccc2c1=O)Nc1cccc(Cl)c1Cl | 8 | -8 | 1 | 0 | -1 | 3
O=C(CNc1n[nH]c(=O)[nH]c1=O)N/N=C/c1ccccc1 | 1 | 15 | -3 | 1 | -3 | 2
COCCn1c(SCC(=O)NC2CCCC2)nc2c(c1=O)SCC2 | 5 | . | . | . | . | .
COc1ccc(S(=O)(=O)N(C)C)cc1NC(=O)CN1C(=O)NC2(CCCC2)C1=O | 7 | . | . | . | . | .
COc1cc(NS(=O)(=O)c2ccc(N/C=C\C(=O)c3ccc(F)cc3)cc2)nc(OC)n1 | 4 | 22 | 0 | 72* | 29 | 4
Cc1ccc(-n2c(=O)cc(N3CCc4ccccc4C3)[nH]c2=O)cc1 | 40* | 17 | -2 | 2 | 2 | 4
CCOC(=O)c1c(NC(=O)c2c(C(=O)O)cccc2[N+](=O)[O-])sc(C)c1C | 3 | 23 | -12 | -2 | 0 | 1
CCc1nn(CCCC(=O)NCc2ccccc2C)c(=O)c2cc3occc3n12 | 3 | . | . | . | . | .
COCCCNC(=O)/C(C#N)=C/c1c(N2CCN(c3ccccc3)CC2)nc2c(C)cccn2c1=O | 32* | . | . | . | . | .
COc1ccc(/C(O)=C/c2nc3ccccc3n(-c3ccccc3)c2=O)cc1 | 47* | -24 | -3 | 10 | -78 | 1
COc1ccccc1N1CCN(Cc2cccs2)CC1 | 8 | 0 | -9 | 0 | 2 | -4
Cc1ccc2cc(C#N)c(NCCNC(=O)C3CCC3)nc2c1C | 19* | 8 | 3 | 78* | 38 | 4

Source: PubChem BioAssay
